# Data from ChEMBL document CHEMBL1629494, “New amino acid esters of salicylanilides active against MDR-TB and other microbes” (Eur J Med Chem, 2010).
# Assays:
# [1] = tested on: Mycobacterium avium; experiment: Antimycobacterial activity against multidrug-resistant Mycobacterium avium 330/88 after 21 days by micromethod; format: functional; conditions: 330/88, 504 h
# Procedure, shortened: (§1)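 Micromethod in Sula semisynthetic medium, with compounds added as DMSO solutions at 1000, 500, 250, 125, 62, 32, 16, 8, 4, 2, 1, 0.5, 0.25. Inoculum dilutions: H37Rv 10^-3; M. avium 330/88 10^-5; M. kansasii 235/80 10^-4; M. kansasii 6509/96 10^-5. Incubated at 37 °C, read at 14 and 21 days, and at 7 days for M. kansasii. MIC was the lowest concentration inhibiting growth.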
# [2] = tested on: Mycobacterium kansasii; experiment: Antimycobacterial activity against Mycobacterium kansasii 6509/96 after 21 days by micromethod; format: functional; conditions: 6509/96, 504 h; procedure, shortened: as §1
# [3] = tested on: Mycobacterium tuberculosis; experiment: Antimycobacterial activity against drug-sensitive Mycobacterium tuberculosis; format: functional
# [4] = Selectivity index, ratio of IC50 for human PBMC to MIC for Mycobacterium tuberculosis H37Rv 331/88 after 14 days; format: functional
# Procedure, shortened: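 SI = PBMC IC50 (MTT cytotoxicity) divided by the MIC against the named M. tuberculosis strain. MIC taken after 14 days of incubation at 37 °C by the micromethod.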
# [5] = tested on: Mycobacterium kansasii; experiment: Antimycobacterial activity against Mycobacterium kansasii 235/80 after 21 days by micromethod; format: functional; conditions: 235/80, 504 h; procedure, shortened: as §1
# [6] = tested on: Mycobacterium tuberculosis; experiment: Antimycobacterial activity against Mycobacterium tuberculosis H37Rv 331/88 after 21 days by micromethod; format: functional; conditions: H37Rv 331/88, 504 h; procedure, shortened: as §1
# [7] = tested on: PBMC; experiment: Cytotoxicity against human PBMC after 24 hrs by MTT assay; format: cell-based
# Procedure, shortened: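 Human peripheral blood mononuclear cells in RPMI-1640 with 10% fetal calf serum, 2 mM L-glutamine and gentamicin, 37 °C, 5% CO2. Seeded at 1.5–2.0 × 10⁵ cells/well. After 24 h, treated overnight in serum-free medium. Viability by MTT (2 mg/mL, 4 h); formazan dissolved in DMSO; OD540 minus OD620. Cytotoxicity % = [1 − OD treated/OD control] × 100; IC50 from dose-response curves. Four parallels, two independent experiments.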
# [8] = tested on: Mycobacterium kansasii; experiment: Antimycobacterial activity against Mycobacterium kansasii 235/80 after 14 days by micromethod; format: functional; conditions: 235/80, 336 h; procedure, shortened: as §1
# [9] = tested on: Mycobacterium kansasii; experiment: Antimycobacterial activity against Mycobacterium kansasii; format: functional
# [10] = tested on: Mycobacterium tuberculosis; experiment: Antimycobacterial activity against Mycobacterium tuberculosis H37Rv 331/88 after 14 days by micromethod; format: functional; conditions: H37Rv 331/88, 336 h; procedure, shortened: as §1
# [11] = tested on: Mycobacterium avium; experiment: Antimycobacterial activity against Mycobacterium avium; format: functional
# [12] = tested on: Mycobacterium avium; experiment: Antimycobacterial activity against multidrug-resistant Mycobacterium avium 330/88 after 14 days by micromethod; format: functional; conditions: 330/88, 336 h; procedure, shortened: as §1
# [13] = Lipophilicity, log P of the compound; format: physicochemical; conditions: octanol/water
# [14] = tested on: Mycobacterium kansasii; experiment: Antimycobacterial activity against Mycobacterium kansasii 6509/96 after 7 days by micromethod; format: functional; conditions: 6509/96, 168 h; procedure, shortened: as §1
# [15] = tested on: Mycobacterium kansasii; experiment: Antimycobacterial activity against Mycobacterium kansasii 6509/96 after 14 days by micromethod; format: functional; conditions: 6509/96, 336 h; procedure, shortened: as §1
# [16] = tested on: Mycobacterium kansasii; experiment: Antimycobacterial activity against Mycobacterium kansasii 235/80 after 7 days by micromethod; format: functional; conditions: 235/80, 168 h; procedure, shortened: as §1
# [17] = tested on: Aspergillus fumigatus; experiment: Antifungal activity against Aspergillus fumigatus 231 after 48 hrs by broth microdilution method; format: functional; conditions: Aspergillus fumigatus, 231, 48 h
# [18] = tested on: Staphylococcus aureus; experiment: Antibacterial activity against methicillin-resistant Staphylococcus aureus H5996/08 after 48 hrs by broth microdilution method; format: functional; conditions: H5996/08, 48 h
# Procedure, shortened: (§2)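 Broth microdilution following […], with twofold compound dilutions in Mueller-Hinton bouillon. Incubated 24 and 48 h at 35 °C in the dark in a humid atmosphere. MIC (IC80) was taken as ≥80% growth reduction versus control, read visually and photometrically.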
# [19] = tested on: Klebsiella pneumoniae; experiment: Antibacterial activity against Klebsiella pneumoniae D11750/08 after 48 hrs by broth microdilution method; format: functional; conditions: D11750/08, 48 h; procedure, shortened: as §2
# [20] = tested on: Enterococcus sp.; experiment: Antibacterial activity against Enterococcus sp. J14365/08 after 24 hrs by broth microdilution method; format: functional; conditions: J14365/08, 24 h; procedure, shortened: as §2
# [21] = tested on: Trichosporon beigelii; experiment: Antifungal activity against Trichosporon beigelii 1188 after 24 hrs by broth microdilution method; format: functional; conditions: Trichosporon beigelii, 1188, 24 h
# [22] = tested on: Nakaseomyces glabratus; experiment: Antifungal activity against Candida glabrata 20/I after 24 hrs by broth microdilution method; format: functional
# [23] = tested on: Escherichia coli; experiment: Antibacterial activity against Escherichia coli CCM 4517 after 24 hrs by broth microdilution method; format: functional; conditions: CCM 4517, 24 h; procedure, shortened: as §2
# [24] = tested on: Lichtheimia corymbifera; experiment: Antifungal activity against Absidia corymbifera 272 after 48 hrs by broth microdilution method; format: functional; conditions: Lichtheimia corymbifera, 272, 48 h
# [25] = tested on: Staphylococcus epidermidis; experiment: Antibacterial activity against Staphylococcus epidermidis H6966/08 after 24 hrs by broth microdilution method; format: functional; conditions: H6966/08, 24 h; procedure, shortened: as §2
# [26] = tested on: Candida tropicalis; experiment: Antifungal activity against Candida tropicalis 156 after 24 hrs by broth microdilution method; format: functional; conditions: Candida tropicalis, 156, 24 h
# [27] = tested on: Trichosporon beigelii; experiment: Antifungal activity against Trichosporon beigelii 1188 after 48 hrs by broth microdilution method; format: functional; conditions: Trichosporon beigelii, 1188, 48 h
# [28] = tested on: Candida tropicalis; experiment: Antifungal activity against Candida tropicalis 156 after 48 hrs by broth microdilution method; format: functional; conditions: Candida tropicalis, 156, 48 h
# [29] = tested on: Staphylococcus aureus; experiment: Antibacterial activity against methicillin-resistant Staphylococcus aureus H5996/08 after 24 hrs by broth microdilution method; format: functional; conditions: H5996/08, 24 h; procedure, shortened: as §2
# [30] = tested on: Pichia kudriavzevii; experiment: Antifungal activity against Candida krusei E28 after 48 hrs by broth microdilution method; format: functional; conditions: E28, 48 h
# [31] = tested on: Trichophyton mentagrophytes; experiment: Antifungal activity against Trichophyton mentagrophytes after 24 hrs by broth microdilution method; format: functional
# [32] = tested on: Klebsiella pneumoniae; experiment: Antibacterial activity against Klebsiella pneumoniae D11750/08 after 24 hrs by broth microdilution method; format: functional; conditions: D11750/08, 24 h; procedure, shortened: as §2
# [33] = tested on: Aspergillus fumigatus; experiment: Antifungal activity against Aspergillus fumigatus 231 after 24 hrs by broth microdilution method; format: functional; conditions: Aspergillus fumigatus, 231, 24 h
# [34] = tested on: Staphylococcus aureus; experiment: Antibacterial activity against Staphylococcus aureus CCM 4516/08 after 24 hrs by broth microdilution method; format: functional; conditions: CCM 4516/08, 24 h; procedure, shortened: as §2
# [35] = tested on: Candida albicans; experiment: Antifungal activity against Candida albicans ATCC 44859 after 48 hrs by broth microdilution method; format: functional; conditions: ATCC 44859, 48 h
# [36] = tested on: Enterococcus sp.; experiment: Antibacterial activity against Enterococcus sp. J14365/08 after 48 hrs by broth microdilution method; format: functional; conditions: J14365/08, 48 h; procedure, shortened: as §2
# [37] = tested on: Escherichia coli; experiment: Antibacterial activity against Escherichia coli CCM 4517 after 48 hrs by broth microdilution method; format: functional; conditions: CCM 4517, 48 h; procedure, shortened: as §2
# [38] = tested on: Pichia kudriavzevii; experiment: Antifungal activity against Candida krusei E28 after 24 hrs by broth microdilution method; format: functional; conditions: E28, 24 h
# [39] = tested on: Lichtheimia corymbifera; experiment: Antifungal activity against Absidia corymbifera 272 after 24 hrs by broth microdilution method; format: functional; conditions: Lichtheimia corymbifera, 272, 24 h
# [40] = tested on: Staphylococcus epidermidis; experiment: Antibacterial activity against Staphylococcus epidermidis H6966/08 after 48 hrs by broth microdilution method; format: functional; conditions: H6966/08, 48 h; procedure, shortened: as §2
# [41] = tested on: Candida albicans; experiment: Antifungal activity against Candida albicans ATCC 44859 after 24 hrs by broth microdilution method; format: functional; conditions: ATCC 44859, 24 h
# [42] = tested on: Trichophyton mentagrophytes; experiment: Antifungal activity against Trichophyton mentagrophytes after 48 hrs by broth microdilution method; format: functional
# [43] = tested on: Nakaseomyces glabratus; experiment: Antifungal activity against Candida glabrata 20/I after 48 hrs by broth microdilution method; format: functional
# [44] = tested on: Staphylococcus aureus; experiment: Antibacterial activity against Staphylococcus aureus CCM 4516/08 after 48 hrs by broth microdilution method; format: functional; conditions: CCM 4516/08, 48 h; procedure, shortened: as §2
structure (smiles),measurement,setting,value
CC(=O)N[C@@H](Cc1ccccc1)C(=O)Oc1ccc(Cl)cc1C(=O)Nc1ccc(Cl)c(Cl)c1,MIC,[1],8 µM
same,MIC,[2],4 µM
same,MIC,[3],1 µM
same,Selectivity Index,[4],88
same,MIC,[5],4 µM
same,MIC,[6],1 µM
same,IC50,[7],44 µM
same,MIC,[8],2 µM
same,MIC,[9],1 µM
same,MIC,[10],0.5 µM
same,MIC,[11],1 µM
same,MIC,[12],8 µM
same,logP,[13],5.12
same,MIC,[14],1 µM
same,MIC,[15],2 µM
same,MIC,[16],1 µM
CC(=O)N[C@@H](Cc1ccccc1)C(=O)Oc1cc(Cl)ccc1C(=O)Nc1ccc(Br)cc1,MIC,[17],> 125 µM
same,MIC,[18],7.81 µM
same,MIC,[1],8 µM
same,MIC,[19],> 125 µM
same,MIC,[2],8 µM
same,MIC,[3],1 µM
same,MIC,[20],7.81 µM
same,MIC,[21],15.6 µM
same,MIC,[22],> 125 µM
same,MIC,[23],15.6 µM
same,MIC,[24],62.5 µM
same,MIC,[5],4 µM
same,MIC,[25],0.98 µM
same,MIC,[6],4 µM
same,MIC,[26],> 125 µM
same,MIC,[27],62.5 µM
same,MIC,[28],> 125 µM
same,MIC,[29],0.98 µM
same,MIC,[8],4 µM
same,MIC,[9],1 µM
same,MIC,[30],> 125 µM
same,MIC,[31],7.81 µM
same,MIC,[32],> 125 µM
same,MIC,[10],2 µM
same,MIC,[11],1 µM
same,MIC,[33],62.5 µM
same,MIC,[34],0.98 µM
same,MIC,[35],> 125 µM
same,MIC,[36],125 µM
same,MIC,[12],4 µM
same,MIC,[37],125 µM
same,MIC,[38],> 125 µM
same,MIC,[39],15.6 µM
same,MIC,[14],4 µM
same,MIC,[40],1.95 µM
same,MIC,[41],> 125 µM
same,MIC,[42],15.6 µM
same,MIC,[15],4 µM
same,MIC,[16],2 µM
same,MIC,[43],> 125 µM
same,MIC,[44],1.95 µM
